Calls of active or inactive are those of the source. The calls are words filed in the database; no cut-off is given here.
System: Candida albicans
Assay: Inhibition of Candida albicans CaCdr1p-mediated drug efflux overexpressed in Saccharomyces cerevisiae assessed as nile red accumulation after 30 mins by flow cytometry
How it was run: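 Host is S. cerevisiae AD1-8u− deleted for its own multidrug transporters, carrying the C. albicans transporter ORF integrated at the PDR5 locus (AD-CDR1 or AD-MDR1). Cells are grown in YEPD at 30 °C from OD600 0.1 to 0.25, then resuspended as a 5% suspension in YEPD diluted 1:2 with water. NR is 7 μM final with inhibitor at 70 μM, 30 min at 30 °C. Read-out is flow cytometry of 10 000 cells. Three independent experiments.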

Structure (SMILES) | inhibition
CC(=O)O[C@@H]1[C@H](C)/C=C/C(C)(C)C(=O)C[C@@H](OC(=O)c2ccccc2)/C(C)=C/[C@H]2[C@@H](OC(=O)c3ccccc3)[C@H](C)C[C@]12OC(C)=O | inactive
C=C1CC(OC(C)=O)C(=O)C(C)(C)/C=C/[C@H](C)[C@@H](OC(C)=O)[C@@]2(OC(C)=O)C[C@@H](C)[C@H](OC(=O)c3ccccc3)[C@@H]2[C@H]1OC(C)=O (stereo partly specified) | Active

System: Saccharomyces cerevisiae
Assay: Toxicity against Saccharomyces cerevisiae AD1-8u(-)
Type: organism-based
How it was run: (§1)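 Yeast cells (10^4) seeded with inhibitor 0.15−80 μM or none, grown 48 h at 30 °C in YEPD; optical density measured. Growth without inhibitor set as 100%, and the concentration giving 50% growth taken as IC50. Means ± SD of three independent experiments, duplicate samples.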

Structure (SMILES) | IC50 [µM]
C=C1CC(OC(C)=O)C(=O)C(C)(C)/C=C/[C@H](C)[C@@H](OC(C)=O)[C@@]2(OC(C)=O)C[C@@H](C)[C@H](OC(=O)c3ccccc3)[C@@H]2[C@H]1OC(C)=O (stereo partly specified) | 2.3

System: Saccharomyces cerevisiae
Assay: Toxicity against Saccharomyces cerevisiae AD1-8u(-) overexpressing CaCdr1p
Type: organism-based
How it was run: as §1

Structure (SMILES) | IC50 [µM]
C=C1CC(OC(C)=O)C(=O)C(C)(C)/C=C/[C@H](C)[C@@H](OC(C)=O)[C@@]2(OC(C)=O)C[C@@H](C)[C@H](OC(=O)c3ccccc3)[C@@H]2[C@H]1OC(C)=O (stereo partly specified) | 31.7

System: Saccharomyces cerevisiae
Assay: Toxicity against Saccharomyces cerevisiae AD1-8u(-) overexpressing CaMdr1p
Type: organism-based
How it was run: as §1

Structure (SMILES) | IC50 [µM]
C=C1CC(OC(C)=O)C(=O)C(C)(C)/C=C/[C@H](C)[C@@H](OC(C)=O)[C@@]2(OC(C)=O)C[C@@H](C)[C@H](OC(=O)c3ccccc3)[C@@H]2[C@H]1OC(C)=O (stereo partly specified) | 25

System: Saccharomyces cerevisiae
Assay: Resistance index, ratio of IC50 for Saccharomyces cerevisiae AD1-8u(-) overexpressing CaCdr1p to IC50 for Saccharomyces cerevisiae AD1-8u(-)
Type: functional
How it was run: (§2)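 RI computed as the IC50 for the AD-CDR1 or AD-MDR1 strain divided by that for control strain AD1-8u−. Each IC50 comes from optical density after 48 h growth at 30 °C of 10^4 cells with inhibitor at 0.15−80 μM, 50% growth versus untreated. Means ± SD of three independent experiments.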

Structure (SMILES) | Ratio IC50
C=C1CC(OC(C)=O)C(=O)C(C)(C)/C=C/[C@H](C)[C@@H](OC(C)=O)[C@@]2(OC(C)=O)C[C@@H](C)[C@H](OC(=O)c3ccccc3)[C@@H]2[C@H]1OC(C)=O (stereo partly specified) | 13.8

System: Saccharomyces cerevisiae
Assay: Resistance index, ratio of IC50 for Saccharomyces cerevisiae AD1-8u(-) overexpressing CaMdr1p to IC50 for Saccharomyces cerevisiae AD1-8u(-)
Type: functional
How it was run: as §2

Structure (SMILES) | Ratio IC50
C=C1CC(OC(C)=O)C(=O)C(C)(C)/C=C/[C@H](C)[C@@H](OC(C)=O)[C@@]2(OC(C)=O)C[C@@H](C)[C@H](OC(=O)c3ccccc3)[C@@H]2[C@H]1OC(C)=O (stereo partly specified) | 10.9

System: Saccharomyces cerevisiae
Assay: Growth inhibition of Saccharomyces cerevisiae AD1-8u(-) assessed as FIC of fluconazole by checkerboard method
Type: functional
How it was run: (§3)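 Checkerboard per CLSI: yeast cells (10^4) in 96-well format with fluconazole 0.15−800 μM crossed with inhibitor 0.15−80 μM, grown 48 h at 30 °C in YEPD; growth read by optical density. FIC for FLC = IC50 of FLC in combination/IC50 alone; FIC for inhibitor likewise; FICI from both. Means ± SD of three independent experiments.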

Structure (SMILES) | FIC50
C=C1CC(OC(C)=O)C(=O)C(C)(C)/C=C/[C@H](C)[C@@H](OC(C)=O)[C@@]2(OC(C)=O)C[C@@H](C)[C@H](OC(=O)c3ccccc3)[C@@H]2[C@H]1OC(C)=O (stereo partly specified) | 1.2

System: Saccharomyces cerevisiae
Assay: Growth inhibition of Saccharomyces cerevisiae AD1-8u(-) overexpressing CaCdr1p assessed as FIC of fluconazole by checkerboard method
Type: functional
How it was run: as §3

Structure (SMILES) | FIC50
C=C1CC(OC(C)=O)C(=O)C(C)(C)/C=C/[C@H](C)[C@@H](OC(C)=O)[C@@]2(OC(C)=O)C[C@@H](C)[C@H](OC(=O)c3ccccc3)[C@@H]2[C@H]1OC(C)=O (stereo partly specified) | 0.04

System: Saccharomyces cerevisiae
Assay: Growth inhibition of Saccharomyces cerevisiae AD1-8u(-) overexpressing CaMdr1p assessed as FIC of fluconazole by checkerboard method
Type: functional
How it was run: as §3

Structure (SMILES) | FIC50
C=C1CC(OC(C)=O)C(=O)C(C)(C)/C=C/[C@H](C)[C@@H](OC(C)=O)[C@@]2(OC(C)=O)C[C@@H](C)[C@H](OC(=O)c3ccccc3)[C@@H]2[C@H]1OC(C)=O (stereo partly specified) | 1

System: Saccharomyces cerevisiae
Assay: Growth inhibition of Saccharomyces cerevisiae AD1-8u(-) assessed as FIC of compound by checkerboard method
Type: functional
How it was run: as §3

Structure (SMILES) | FIC50
C=C1CC(OC(C)=O)C(=O)C(C)(C)/C=C/[C@H](C)[C@@H](OC(C)=O)[C@@]2(OC(C)=O)C[C@@H](C)[C@H](OC(=O)c3ccccc3)[C@@H]2[C@H]1OC(C)=O (stereo partly specified) | 0.07

System: Saccharomyces cerevisiae
Assay: Growth inhibition of Saccharomyces cerevisiae AD1-8u(-) overexpressing CaCdr1p assessed as FIC of compound by checkerboard method
Type: functional
How it was run: as §3

Structure (SMILES) | FIC50
C=C1CC(OC(C)=O)C(=O)C(C)(C)/C=C/[C@H](C)[C@@H](OC(C)=O)[C@@]2(OC(C)=O)C[C@@H](C)[C@H](OC(=O)c3ccccc3)[C@@H]2[C@H]1OC(C)=O (stereo partly specified) | 0.02

System: Saccharomyces cerevisiae
Assay: Growth inhibition of Saccharomyces cerevisiae AD1-8u(-) overexpressing CaMdr1p assessed as FIC of compound by checkerboard method
Type: functional
How it was run: as §3

Structure (SMILES) | FIC50
C=C1CC(OC(C)=O)C(=O)C(C)(C)/C=C/[C@H](C)[C@@H](OC(C)=O)[C@@]2(OC(C)=O)C[C@@H](C)[C@H](OC(=O)c3ccccc3)[C@@H]2[C@H]1OC(C)=O (stereo partly specified) | 0.02

System: Saccharomyces cerevisiae
Assay: Growth inhibition of Saccharomyces cerevisiae AD1-8u(-) assessed as FIC index by checkerboard method
Type: functional
How it was run: as §3

Structure (SMILES) | fractional inhibitory concentration index (FICI)
C=C1CC(OC(C)=O)C(=O)C(C)(C)/C=C/[C@H](C)[C@@H](OC(C)=O)[C@@]2(OC(C)=O)C[C@@H](C)[C@H](OC(=O)c3ccccc3)[C@@H]2[C@H]1OC(C)=O (stereo partly specified) | 1.27

System: Saccharomyces cerevisiae
Assay: Growth inhibition of Saccharomyces cerevisiae AD1-8u(-) overexpressing CaCdr1p assessed as FIC index by checkerboard method
Type: functional
How it was run: as §3

Structure (SMILES) | fractional inhibitory concentration index (FICI)
C=C1CC(OC(C)=O)C(=O)C(C)(C)/C=C/[C@H](C)[C@@H](OC(C)=O)[C@@]2(OC(C)=O)C[C@@H](C)[C@H](OC(=O)c3ccccc3)[C@@H]2[C@H]1OC(C)=O (stereo partly specified) | 0.06

System: Saccharomyces cerevisiae
Assay: Growth inhibition of Saccharomyces cerevisiae AD1-8u(-) overexpressing CaMdr1p assessed as FIC index by checkerboard method
Type: functional
How it was run: as §3

Structure (SMILES) | fractional inhibitory concentration index (FICI)
C=C1CC(OC(C)=O)C(=O)C(C)(C)/C=C/[C@H](C)[C@@H](OC(C)=O)[C@@]2(OC(C)=O)C[C@@H](C)[C@H](OC(=O)c3ccccc3)[C@@H]2[C@H]1OC(C)=O (stereo partly specified) | 1.02

From ChEMBL document CHEMBL3352033, “Jatrophanes from Euphorbia squamosa as potent inhibitors of Candida albicans multidrug transporters” (J Nat Prod, 2014)
